rCAG RNA binder: binders of r(CAG) RNA repeats, primary screen, biochemical, fluorescence | r(CAG) RNA repeat, TO-PRO-1 dye displacement fluorescence | inhibition, % at 3 µM | actives 1.3% (n = 370,000) | AID 651821, 2012;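 active = inhibition above the plate cutoff, the mean of all test compounds on that plate plus 3 SD, cut at about 35% in these data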;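 note: higher means more dye released from RNA so lower well fluorescence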
NR2E3 ag-1: inhibitors of NR2E3-RetCOR corepressor binding, primary screen, NR2E3 agonist project, biochemical, TR-FRET, GST-NR2E3, biotin-RetCOR. Photoreceptor-specific nuclear receptor (Homo sapiens), Q9Y5X4. 1536-well. inhibition of corepressor binding, % at 4.78 µM. actives 0.12% (n = 320,000);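 active = percent inhibition above the cutoff of mean plus 3 SD of all tested compounds, set per screening campaign, cut at about 20% in these data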
Target sequence (Q9Y5X4 whole entry, looked up): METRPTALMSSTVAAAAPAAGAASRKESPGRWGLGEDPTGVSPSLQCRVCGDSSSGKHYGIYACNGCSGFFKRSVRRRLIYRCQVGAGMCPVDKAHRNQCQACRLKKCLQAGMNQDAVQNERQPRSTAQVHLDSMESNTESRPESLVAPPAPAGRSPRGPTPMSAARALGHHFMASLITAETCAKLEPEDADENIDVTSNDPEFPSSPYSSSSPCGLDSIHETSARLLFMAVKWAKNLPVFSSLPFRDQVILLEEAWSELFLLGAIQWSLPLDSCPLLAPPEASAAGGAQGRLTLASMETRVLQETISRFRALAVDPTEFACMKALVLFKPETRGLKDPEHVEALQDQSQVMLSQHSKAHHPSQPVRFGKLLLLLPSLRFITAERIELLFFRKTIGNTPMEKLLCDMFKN
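system = GST-tagged NR2E3 plus biotinylated RetCOR corepressor | input = 1.35 nM GST-NR2E3 | also added = 7 nM biotin-RetCOR | schedule = 5 h incubation at 4 °C | measured by = TR-FRET with europium anti-GST and streptavidin-D2, 340 nm excitation | read-out = percent loss of FRET ratio relative to control wells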
NR1D1 modulator: modulators of Rev-erb alpha DNA binding, primary screen, biochemical, FITC-DNA, fluorescence polarization, uHTS; Nuclear receptor subfamily 1 group D member 1 (Homo sapiens), P20393; Rev-erbα–FITC-DNA binding, 90 min; activity, % at 10 µM; actives 0.79% (n = 370,000); AID 1259318, 2017;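 active = activity above about 14%, limit read from the data; passing the limit was not always enough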
NR2E3 ag-2: NR2E3 agonists in two-hybrid cells, primary screen, cell-based, luminescence, CHO-S, Gal4-NCOR/VP16-NR2E3 | Photoreceptor-specific nuclear receptor (Homo sapiens), Q9Y5X4 | luciferase | inhibition of corepressor binding, % at 3.98 µM | actives 0.35% (n = 360,000) | AID 602229, 2012;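 active = inhibition above the mean of all tested compounds plus 3 SD, cut at about 70% in these data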;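 note: higher means lower luciferase signal from less NR2E3 corepressor binding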
PG9 Ab binder: binders of HIV-1 gp120 antibody PG9, primary screen, biochemical, TR-FRET. AID 624416, 2012. inhibition, % at 6.7 µM. actives 0.43% (n = 360,000). TR-FRET gp120-PG9 antibody binding. HIV-1 gp120 / PG9 antibody interaction; in the data active = inhibition above about 8.5%
rCAG bind conf: small molecules binding CAG repeat RNA – biochemical, fluorescence, confirmation; actives 70% (n = 4,300); r(CAG) RNA repeat, TO-PRO-1 dye displacement fluorescence; AID 652065, 2013; shares compounds with rCAG RNA binder; inhibition, % at 3 µM;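 active = inhibition above a per-plate cutoff, the mean inhibition of sample wells plus 3 SD, cut at about 35% in these data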;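 note: loss of TO-PRO-1 fluorescence as compound displaces dye from 1x1 AA loop RNA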
DNA CAG counter: displacement of TO-PRO-1 from CAG DNA duplex, counter-screen for rCAG RNA repeat binder project, biochemical, fluorescence, TO-PRO-1 dye, d(CAG) DNA oligo; d(CAG) DNA oligo TO-PRO-1 dye displacement; inhibition, % at 3 µM; actives 94% (n = 4,300); shares compounds with rCAG RNA binder;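 active = inhibition above its plate's cutoff, the mean test-well inhibition plus 3 SD, cut at about 4.8% in these data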;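 note: hits displace the dye from DNA and so lower well fluorescence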
Of the large screens only hits and unclear results are named; the others gave an inactive call (follow-up assays come after a bar, where shown). Shown are actives, neighbours in structure and some others; about 2.6% of the full set was active somewhere.

Cc1ccccc1/C=C/c1cc[n+](C)cc1	none
O=C1CC(C(=O)N2CCN(c3ccccc3)CC2)CN1Cc1ccccc1 (stereo not given)	none (no result: NR2E3 ag-1)
COc1cccc(NC(=O)Nc2nnc(CC(=O)Nc3ccccc3)s2)c1	rCAG RNA binder 42.7 | rCAG bind conf inactive | DNA CAG counter 20.7
COc1ccc2[nH]c(C)c(-c3csc(N)n3)c2c1	rCAG RNA binder 37 | rCAG bind conf inactive | DNA CAG counter 11
CS(=O)(=O)c1ccccc1C(=O)Nc1ccc(S(=O)(=O)N2CCCC2)cc1	none (no result: NR2E3 ag-1)
O=C(COC(=O)c1cc(-c2ccco2)nc2ccccc12)NCc1ccc2c(c1)OCO2	rCAG RNA binder 37.5 | rCAG bind conf inactive | DNA CAG counter 8.0
O=C(CSC1=NS(=O)(=O)c2cc(Cl)ccc2N1)Nc1ccccc1F	rCAG RNA binder 59.2 | rCAG bind conf inactive | DNA CAG counter 6.8
O=C(O)c1ccc(NC(=O)c2ccc(Cl)cc2)c(NC(=O)c2ccc(Cl)cc2)c1	rCAG RNA binder 71 | rCAG bind conf 59 | DNA CAG counter 23
COc1cc(C(=O)Nc2ccc(S(=O)(=O)Nc3cnc4ccccc4n3)cc2)cc(OC)c1OC	rCAG RNA binder 40 | rCAG bind conf inactive | DNA CAG counter 6.8
CN(C)C1C(=O)C(C(=O)NCN2CCCC2)=C(O)C2(O)C(=O)C3=C(O)c4c(O)cccc4C(C)(O)C3CC12 (stereo not given)	none (no result: rCAG RNA binder, NR2E3 ag-1, NR2E3 ag-2, PG9 Ab binder)
COCCN(C(=O)CSc1nnc(-c2ccncc2)n1C)c1c(N)n(CC(C)C)c(=O)[nH]c1=O	none (no result: NR2E3 ag-1)
CCc1nc2c(OCc3cc(Cl)cc(Cl)c3)cccn2c1N(C)C(=O)Nc1ccccc1OC	none (no result: NR2E3 ag-1)
Oc1c(Br)cc(Br)c(/C=N/n2c(-c3ccccc3)n[nH]c2=S)c1Br	rCAG RNA binder 59.4 | rCAG bind conf 43.3 | DNA CAG counter 14.1
CCOc1ccc(NC(=O)CC(C)O)cc1 (stereo not given)	none (no result: rCAG RNA binder, NR2E3 ag-1, NR2E3 ag-2, PG9 Ab binder)
Cc1ccc2nc(NNC(=O)c3ccc(S(=O)(=O)N4CCc5ccccc5C4)cc3)sc2c1	rCAG RNA binder 51.0 | rCAG bind conf 60.2 | DNA CAG counter 29.1
S=c1[nH]nc(-c2cc(-c3ccccc3)n[nH]2)n1N=Cc1cccc(OCc2ccccc2)c1	rCAG RNA binder 77 (no result: NR2E3 ag-1, NR2E3 ag-2, PG9 Ab binder) | rCAG bind conf 63 | DNA CAG counter 32
O=C(C(=O)N1CCC(CNS(=O)(=O)c2ccc(F)cc2)CC1)c1cc2ccccc2o1	none (no result: NR2E3 ag-1, NR2E3 ag-2)
COCCN(C(=O)c1cc(Cl)nc2ccccc12)c1c(N)n(Cc2ccccc2)c(=O)[nH]c1=O	none
Cc1ccc([C@@H]2CC=C(C(=O)O)[C@H](c3ccc(F)cc3)N2S(=O)(=O)c2ccccc2C)cc1	rCAG RNA binder 70 (no result: NR2E3 ag-1) | rCAG bind conf 60 | DNA CAG counter 23
O=C(/C(=N\Nc1ccc([N+](=O)[O-])cc1)Sc1nnnn1-c1ccccc1)c1ccccc1	none
Cc1noc(C)c1S(=O)(=O)N(CC(=O)Nc1ccc2c(c1)OCO2)c1ccc(C(C)C)cc1	none
O=S(CC(O)c1ccccc1)c1ccccc1 (stereo not given)	none (no result: NR2E3 ag-1)
CCNC(=S)Nc1cccc([N+](=O)[O-])c1	none (no result: rCAG RNA binder, NR1D1 modulator, NR2E3 ag-2, PG9 Ab binder)
Fc1ccccc1-c1n[nH]c(=S)n1N=Cc1ccc(-c2ccccc2)cc1	rCAG RNA binder 60.5 (no result: NR2E3 ag-1, NR2E3 ag-2, PG9 Ab binder) | rCAG bind conf 48.1 | DNA CAG counter 13.6
Cc1cc(NS(=O)(=O)c2ccc(NC(=S)NC(=O)/C=C/c3ccccc3)cc2)no1	rCAG RNA binder 71.2 | rCAG bind conf 47.1 | DNA CAG counter 16.8
O=C(c1c(O)cc(O)cc1O)C1c2c(cc(O)c3c2O[C@H](c2ccc(O)cc2)[C@@H](O)C3)OC1c1ccc(O)cc1 (stereo not given in full)	rCAG RNA binder 37 | rCAG bind conf 45 | DNA CAG counter 16
O=c1oc2ccccc2c2oc3cc(O)c(O)cc3c12	rCAG RNA binder 40.6 | rCAG bind conf 52.7 | DNA CAG counter 27.5
Nc1ccn([C@@H]2O[C@H](CO)[C@@H](O)[C@@H]2O)c(=O)n1	none
CCn1c2ccccc2c2cc(NC(=O)CSc3nnc(-c4ccccc4)n3Cc3ccco3)ccc21	rCAG RNA binder 35 (no result: NR2E3 ag-1, NR2E3 ag-2, PG9 Ab binder) | rCAG bind conf inactive | DNA CAG counter 15
CC(C)Cn1c(N)c(C(=O)COC(=O)c2cc(-c3ccco3)nc3ccccc23)c(=O)n(C)c1=O	rCAG RNA binder 41.2 | rCAG bind conf 38.7 | DNA CAG counter 19.9
CCn1c(SCC(=O)O)nnc1-c1cc2c(C)nn(-c3ccccc3)c2s1	none
O=C(OCC(=O)N1CCOCC1)c1ccc(Cl)cc1[N+](=O)[O-]	none
O=C(Nc1ccncc1)c1sc2ccccc2c1Cl	none
CCOC(=O)c1[nH]c2ccccc2c1NC(=O)c1cc(OC)c(OC)c(OC)c1	none
O=C(CCc1ccccc1)Nc1cc(NC(=O)CCc2ccccc2)cc(C(=O)O)c1	rCAG RNA binder 40.3 | rCAG bind conf inactive | DNA CAG counter inactive
COc1cc(Cl)ccc1OCc1cc(C(=O)N(C)Cc2cccc3cnccc23)no1	none
O=C(CSc1nnc(CCCOc2ccc(Cl)cc2Cl)o1)Nc1ccc(C(=O)O)cc1	rCAG RNA binder 41.7 | rCAG bind conf inactive | DNA CAG counter 5.0
CC(OC(=O)CCN=C1NS(=O)(=O)c2ccccc21)C(=O)Nc1ccc(S(N)(=O)=O)cc1 (stereo not given)	none
Cc1ccc(-c2noc(COC(=O)c3ccco3)n2)cc1	none
C=CCN1C(=O)/C(=C/c2ccc(OCC(=O)O)cc2)S/C1=N/c1nccs1	rCAG RNA binder 56.2 | rCAG bind conf 57.0 | DNA CAG counter 17.4
COC(=O)C1=C(C)N(Cc2cccc(C(F)(F)F)c2)C(=NCc2ccccc2C(F)(F)F)NC1c1cccc(F)c1 (stereo not given)	none (no result: NR2E3 ag-1, NR2E3 ag-2)
CSc1ccc(/C=C(\C(=O)O)c2ccc(S(=O)(=O)N3CCCC3)s2)cc1	rCAG RNA binder 39 | rCAG bind conf inactive | DNA CAG counter 10
Cc1ccc(Cc2cnc(N3C(=N)SC(c4ccccc4)C3=O)s2)cc1 (stereo not given)	rCAG RNA binder 64.3 | rCAG bind conf 68.9 | DNA CAG counter 23.2
